Measurements gathered from unrelated publications.
Protocols differ between the studies behind these lines.
Target: Myotonin-protein kinase (DMPK, Homo sapiens, UniProt Q09013)

Compound | observed | action | method | tested at | endpoint | value
CC(C)(C)c1nc2c(s1)c1nc(N)ncc1c1ccc(NS(=O)(=O)c3c(F)cccc3F)c(F)c12 | enzyme activity | inhibitor | radiometric | 1 µM | remaining activity | 95%
C#Cc1cccc(Nc2ncnc3cc(OCCOC)c(OCCOC)cc23)c1 | cell-free assay |  |  | 0.5 µM | remaining signal | 96.9%
Cc1sc(C(=O)NC2COC2)cc1-n1cc(NC(=O)Nc2c(F)cccc2Cl)cn1 | enzyme activity | inhibitor |  | 10 µM | remaining activity | 95.2%
COc1ccc2c(O[C@@H]3C[C@H]4C(=O)N[C@]5(C(=O)O)CC5/C=C\CCCCC[C@H](NC(=O)OC5CCCC5)C(=O)N4C3)cc(-c3csc(NC(=O)C(C)C)n3)nc2c1C (stereo partly shown) | cell-free assay |  | competition with immobilised ligand | 1 µM | remaining binding | 83%
CCN(CC)CCNC(=O)c1c(C)[nH]c(/C=C2\C(=O)Nc3ccc(F)cc32)c1C | enzyme activity | inhibitor |  | 10 µM | inhibition | -5%
c1ccc(N2CCN(Cc3nc4ccccc4[nH]3)CC2)nc1 | binding |  | competition with immobilised ligand | 1 µM | remaining binding | 100%
N#CCCc1ccc2c(c1)-c1[nH]c3ccc([N+](=O)[O-])cc3c1CC(=O)N2 | cell-free assay |  |  | 0.5 µM | remaining signal | 89.8%
Nc1ncnc2occ(-c3ccc(NC(=O)Nc4cc(C(F)(F)F)ccc4F)cc3)c12 | cell-free assay | inhibitor |  | 20 µM | remaining signal | 73%
C=CC(=O)Nc1cc(Nc2nccc(Nc3cc(Cl)c(F)cc3C(C)(C)O)n2)c(OC)cc1N1CC[C@@H](N(C)C)C1 | enzyme activity | inhibitor |  | 1 µM | inhibition | 11%
COc1cc(Cl)c(C(=O)N[C@@H](CN[C@H]2CC[C@@H](N)CC2)Cc2ccc(C#N)cc2)cc1-c1ccc(CN[C@H](C)c2ccc(C)cc2)o1 | enzyme activity | inhibitor |  | 1 µM | remaining activity | 100%
O=C(Nc1cnn(-c2csc(C(=O)NC3COC3)c2)c1)Nc1ccccc1Cl | enzyme activity | inhibitor |  | 5 µM | remaining activity | 102%
O=C(O)c1cc(-c2ccc(C3CCNCC3)cc2)c2ccc(-c3ccc(C(F)(F)F)cc3)cc2c1 | cell-free assay |  | competition with immobilised ligand | 1 µM | remaining binding | 100%
Cn1c2c(c3ccc(Cl)c(Cl)c31)C(C#N)C1(CCOCC1)NC2=O (stereo not shown) | thermal stability |  | DSF | 10 µM | ΔTm | 0 °C
Cc1ccc(C(=O)Nc2ccc(CN3CCN(C)CC3)c(C(F)(F)F)c2)cc1C#Cc1cnc2cccnn12 | enzyme activity | inhibitor |  | 23.5 nM | remaining activity | 100%
CNC(=O)c1cc(Oc2ccc(NC(=O)Nc3ccc(Cl)c(C(F)(F)F)c3)cc2)ccn1 | enzyme activity | inhibitor |  | 10 µM | inhibition | -16%
CS(=O)(=O)c1cc(C2(NC(=O)c3cncc4c3cnn4-c3ccc(F)cc3)CC2)ccn1 | cell-free assay |  | competition with immobilised ligand | 1 µM | remaining binding | 99%
N#CC1c2c([nH]c3c(Cl)c(Cl)ccc23)C(=O)NC12CCCCC2 (racemic) | thermal stability |  | DSF | 10 µM | ΔTm | -0.6 °C
Cc1ccc(Nc2nccc(N(C)c3ccc4c(C)n(C)nc4c3)n2)cc1S(N)(=O)=O | enzyme activity | inhibitor |  | 0.3 µM | inhibition | -15%
CCC1(CC)NC(=O)c2c(c3ccc(Cl)c(Cl)c3n2C)C1C#N (stereo not shown) | thermal stability |  | DSF | 10 µM | ΔTm | 0.2 °C
CS(=O)(=O)NCC[C@H](NC(=O)c1cncc2c1cnn2-c1ccc(F)cc1)c1ccnc(S(C)(=O)=O)c1 | cell-free assay |  | competition with immobilised ligand | 1 µM | remaining binding | 100%
Cn1c2c(c3ccc(Cl)c(Cl)c31)C(C#N)C1(CCNCC1)NC2=O (racemic) | thermal stability |  | DSF | 10 µM | ΔTm | -0.3 °C
Cc1ccc(NC(=O)c2ccc(C)c(C(F)(F)F)c2)cc1C#Cc1nn(C2CCC(O)CC2)c2ncnc(N)c12 (stereo not shown) | cell-free assay |  |  | 10 µM | remaining signal | 91%
Cc1nc(C2CCN(C(=O)c3ccc(OC(F)(F)F)cc3N)CC2)c2ncc(N3CCN(C)CC3)cc2n1 | cell-free assay |  | competition with immobilised ligand | 1 µM | remaining binding | 100%
Cn1c2c(c3ccc(Cl)c(Cl)c31)C(C#N)C(C)(C)NC2=O (stereo not shown) | thermal stability |  | DSF | 10 µM | ΔTm | 0.4 °C
CC(C)CC(=O)N1CCc2nc(-c3ccc(Br)cc3)nc(N(C)Cc3ccccc3)c2C1 | cell-free assay |  | competition with immobilised ligand | 0.1 µM | remaining binding | 87%
Cn1c2c(c3ccc(Cl)c(Cl)c31)C(C#N)C1(CCN(C(=O)OC(C)(C)C)CC1)NC2=O (racemic) | thermal stability |  | DSF | 10 µM | ΔTm | -0.5 °C
CN(c1ccnc(CNc2nc(Nc3ccc4c(c3)CC(=O)N4)ncc2C(F)(F)F)n1)S(C)(=O)=O | cell-free assay |  | competition with immobilised ligand | 1 µM | remaining binding | 23%
COc1cc2c(Nc3ccc(Br)cc3F)ncnc2cc1OCC1CCN(C)CC1 | cell-free assay |  |  | 0.5 µM | remaining signal | 94.6%
